# Legend:
# [1] = molecular target: Telomerase reverse transcriptase (Homo sapiens, UniProt O14746); experiment: In vitro inhibitory activity of compound against telomerase
# Method in brief: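 Telomerase activity was measured by TRAP assay. Extension products were resolved on 10% nondenaturing polyacrylamide gel, stained with SYBR Green, and band intensity quantified by image analysis. IC50 was derived from the reduction in product signal.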
# HL-60 = experiment: In vitro antiproliferative activity of compound against HL-60 (human assay; type: functional, cell-based
# Method in brief: (§1)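 Cells grown for 3 days with compound, then growth read by sulforhodamine B (SRB) staining. IC50 taken as the dose giving 50% growth inhibition of the cultured cells.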
# HEC-1B cell line = experiment: In vitro antiproliferative activity of compound against HEC-1-B (human endometrical caner ) cell line was determined by SRB assay; type: functional, cell-based; method in brief: as §1
# CAKI-2 = experiment: In vitro antiproliferative activity of compound against Caki-2 (human renal caner ) cell line was determined by SRB assay; type: functional, cell-based; method in brief: as §1
# A549 = experiment: In vitro antiproliferative activity of compound against […] (human lung caner ) cell line was determined by SRB assay; type: functional, cell-based; method in brief: as §1
# HT-29 = experiment: In vitro antiproliferative activity of compound against HT-29 (human colon caner ) cell line aws determined by SRB assay; type: functional, cell-based
# Method in brief: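 Human tumour cell lines exposed to compound for 3 days, with growth measured by sulforhodamine B (SRB) staining. IC50 is the concentration that inhibits growth of 50% of the cultured cells.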
# Telomerase reverse transcriptase, sequence (O14746 whole entry): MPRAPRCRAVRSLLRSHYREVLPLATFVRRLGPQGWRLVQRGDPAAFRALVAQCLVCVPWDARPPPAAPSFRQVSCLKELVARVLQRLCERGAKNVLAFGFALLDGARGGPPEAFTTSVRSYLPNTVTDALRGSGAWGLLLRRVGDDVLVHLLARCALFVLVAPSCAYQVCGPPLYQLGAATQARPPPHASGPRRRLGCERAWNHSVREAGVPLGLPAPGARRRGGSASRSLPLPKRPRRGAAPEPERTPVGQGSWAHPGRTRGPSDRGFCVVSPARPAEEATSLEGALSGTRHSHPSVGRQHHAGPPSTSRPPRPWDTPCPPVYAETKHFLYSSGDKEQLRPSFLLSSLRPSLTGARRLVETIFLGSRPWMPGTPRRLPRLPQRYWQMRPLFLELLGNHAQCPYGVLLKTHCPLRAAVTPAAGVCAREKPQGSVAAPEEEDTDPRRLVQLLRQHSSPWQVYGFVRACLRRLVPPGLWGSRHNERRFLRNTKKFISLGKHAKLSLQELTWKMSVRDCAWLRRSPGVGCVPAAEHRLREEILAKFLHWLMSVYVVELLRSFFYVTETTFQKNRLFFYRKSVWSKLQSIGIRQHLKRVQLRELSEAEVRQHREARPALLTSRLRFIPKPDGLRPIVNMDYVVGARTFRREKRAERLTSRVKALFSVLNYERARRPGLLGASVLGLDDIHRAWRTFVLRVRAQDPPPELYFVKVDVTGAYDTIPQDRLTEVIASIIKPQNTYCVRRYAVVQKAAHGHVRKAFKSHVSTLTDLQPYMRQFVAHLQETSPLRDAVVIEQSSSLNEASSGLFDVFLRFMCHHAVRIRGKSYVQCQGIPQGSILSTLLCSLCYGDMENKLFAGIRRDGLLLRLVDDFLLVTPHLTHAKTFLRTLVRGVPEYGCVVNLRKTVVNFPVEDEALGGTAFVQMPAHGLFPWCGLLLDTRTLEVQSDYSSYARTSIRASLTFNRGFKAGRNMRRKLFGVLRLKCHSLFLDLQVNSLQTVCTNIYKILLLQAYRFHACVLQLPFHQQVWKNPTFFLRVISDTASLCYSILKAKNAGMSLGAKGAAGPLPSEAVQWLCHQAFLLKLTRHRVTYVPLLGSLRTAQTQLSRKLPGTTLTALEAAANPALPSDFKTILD
Compound,IC50 [1],further results
COc1ccc(SC(=O)c2cccc(C=O)n2)cc1,91 µM,
COc1ccccc1SC(=O)c1cccc(C=O)n1,> 100 µM,
Cc1ccccc1SC(=O)c1cccc(C=O)n1,> 100 µM,
CC[C@@]1(O)C(=O)OCc2c1cc1n(c2=O)Cc2cc3ccccc3nc2-1 [CAMPTOTHECIN],,IC50 (HL-60): 0.066 µM; IC50 (HEC-1B cell line): 8.64 µM; IC50 (HT-29): 1.4 µM; IC50 (CAKI-2): 3.96 µM; IC50 (A549): 2.53 µM
O=Cc1cccc(C(=O)Oc2ccc(Cl)c(Cl)c2)n1,> 100 µM,
O=Cc1cccc(C(=O)Sc2cccc(Cl)c2)n1,79 µM,
O=Cc1cccc(C(=O)Nc2ccc(Cl)c(Cl)c2)n1,> 100 µM,
O=Cc1cccc(C(=O)Sc2ccccc2Cl)n1,84 µM,
Cc1ccc(SC(=O)c2cccc(C=O)n2)cc1,> 100 µM,
CC(=O)Nc1ccc(SC(=O)c2cccc(C=O)n2)cc1,> 100 µM,
O=Cc1cccc(C(=O)Sc2c(Cl)cccc2Cl)n1,79 µM,

# More lines, in order of falling IC50 [1], values ahead:
IC50 [1],Compound,further results
77 µM,N#Cc1ccc(C=O)nc1SCc1c(Cl)cccc1Cl,IC50 (HL-60): 26.7 µM; IC50 (HEC-1B cell line): 175 µM; IC50 (CAKI-2): > 300 µM; IC50 (A549): > 300 µM
76 µM,Cc1cccc(SC(=O)c2cccc(C=O)n2)c1,
76 µM,COc1cccc(SC(=O)c2cccc(C=O)n2)c1,
75 µM,O=Cc1cccc(C(=O)Sc2ccc([N+](=O)[O-])cc2)n1,
69 µM,O=Cc1cccc(C(=O)Sc2ccc(F)c(F)c2)n1,
68 µM,O=Cc1cccc(C(=O)Sc2cc(Cl)ccc2Cl)n1,
64 µM,O=Cc1cccc(C(=O)Sc2cc(Cl)cc(Cl)c2)n1,
64 µM,O=Cc1cccc(C(=O)Sc2ccc(F)cc2)n1,
56 µM,O=Cc1cccc(C(=O)Sc2ccc(Br)cc2)n1,
50 µM,O=Cc1cccc(C(=O)Sc2c(Cl)cc(Cl)cc2Cl)n1,
33 µM,O=Cc1cccc(C(=O)Sc2ccc(Cl)cc2)n1,
24 µM,O=Cc1cccc(C(=O)Sc2ccc(Cl)c(Cl)c2)n1,IC50 (HL-60): 13 µM; IC50 (HEC-1B cell line): 56.4 µM; IC50 (CAKI-2): > 300 µM; IC50 (A549): 56.9 µM

# — ChEMBL document CHEMBL1136577, “Synthesis of 6-formyl-pyridine-2-carboxylate derivatives and their telomerase inhibitory activities” (Bioorg Med Chem Lett, 2003)
